Laboratory results taken from ChEMBL document CHEMBL1149612, “Synthesis and antiproliferative activity of clausine E, mukonine, and koenoline bioisosteres” (Bioorg Med Chem, 2007).
pIC50: −log10 of the molar value.

How the values were obtained:
[1] = Antiproliferative activity against human Mes-sa cells after 72 hrs; type: functional, cell-based
In short: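 Cells seeded at 5 × 10^3 cells/well and allowed 24 h in medium before compound addition. Exposure lasted 72 h, followed by MTT read-out. Growth was expressed as absorbance relative to untreated controls, and IC50 was taken as the dose giving 50% growth inhibition. Five separate experiments were run, each in triplicate, reported as mean ± SD.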

MCF7 = assay: Antiproliferative activity against human MCF7 cells after 72 hrs; type: functional, cell-based; conditions: MCF7, 72 h
In short: (§1)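 Asynchronously growing cells seeded at 5 × 10^3 cells/well and held 24 h in medium, then exposed to drug for 72 h; MTT reagent (5 mg/mL stock) added. Growth taken as absorbance of treated wells as percent of untreated controls. IC50 is the dose giving 50% growth inhibition versus untreated cells. Five separate experiments, each in triplicate; mean ± SD.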

SW480 [2] = assay: Cell cycle arrest in SW480 cells by accumulation at G2/M phase at 100 uM after 72 hrs; type: functional, Homo sapiens
In short: (§2)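 Colorectal cells given 100 µM compound for 72 h. Afterwards 10^6 cells/mL were resuspended in propidium iodide solution and held overnight at 4 °C, then run on flow cytometry. Doublets and aggregates were gated out on FL2-area/FL2-width before calculating the percentage of cells in G1, S and G2/M phases.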

HCT-116 [3] = assay: Cell cycle arrest in HCT116 cells by accumulation at S phase at 100 uM after 72 hrs; type: functional, Homo sapiens; in short: as §2
HCT-116 [4] = assay: Cell cycle arrest in HCT116 cells by accumulation at G1 phase at 100 uM after 72 hrs; type: functional, Homo sapiens; in short: as §2
HCT-116 [5] = assay: Cell cycle arrest in HCT116 cells by accumulation at G2/M phase at 100 uM after 72 hrs; type: functional, Homo sapiens; in short: as §2
SW48 [6] = assay: Cell cycle arrest in SW48 cells by accumulation at S phase at 100 uM after 72 hrs; type: functional, Homo sapiens; in short: as §2
SW48 [7] = assay: Antiproliferative activity against human SW48 cells after 72 hrs; type: functional, cell-based; conditions: SW48, 72 h; in short: as §1
SW48 [8] = assay: Cell cycle arrest in SW48 cells by accumulation at G1 phase at 100 uM after 72 hrs; type: functional, Homo sapiens; in short: as §2
SW480 [9] = assay: Antiproliferative activity against human SW480 cells after 72 hrs; type: functional, cell-based; conditions: SW480, 72 h; in short: as §1
HCT-116 [10] = assay: Antiproliferative activity against human HCT116 cells after 72 hrs; type: functional, cell-based; conditions: HCT-116, 72 h; in short: as §1
SW480 [11] = assay: Cell cycle arrest in SW480 cells by accumulation at G1 phase at 100 uM after 72 hrs; type: functional, Homo sapiens; in short: as §2
SW48 [12] = assay: Cell cycle arrest in SW48 cells by accumulation at G2/M phase at 100 uM after 72 hrs; type: functional, Homo sapiens; in short: as §2
SW480 [13] = assay: Cell cycle arrest in SW480 cells by accumulation at S phase at 100 uM after 72 hrs; type: functional, Homo sapiens; in short: as §2

| Structure (SMILES) | pIC50 [1] | pIC50 (MCF7) | Activity (SW480 [2]) | Activity (HCT-116 [3]) | Activity (HCT-116 [4]) | Activity (HCT-116 [5]) | Activity (SW48 [6]) | pIC50 (SW48 [7]) | Activity (SW48 [8]) | pIC50 (SW480 [9]) | pIC50 (HCT-116 [10]) | Activity (SW480 [11]) | Activity (SW48 [12]) | Activity (SW480 [13]) |
| --- | --- | --- | --- | --- | --- | --- | --- | --- | --- | --- | --- | --- | --- | --- |
| COC(=O)c1cc(O)c2[nH]c3ncccc3c2c1 | 4.80 | 4.96 | 14.7% | 29.1% | 56.6% | 14.3% | 18.9% | 5.05 | 62.4% | 5.06 | 5.15 | 58.7% | 18.7% | 26.5% |
| COC(=O)c1cc(OC)c2[nH]c3ncccc3c2c1 | 3.84 | 5.36 | 11.9% | 31% | 52.6% | 16.4% | 23% | 5.25 | 59% | 5.33 | 5.07 | 60.7% | 18.1% | 27.3% |
| COc1cc(CO)cc2c1[nH]c1ncccc12 | 4.19 | 4.24 | 14.7% | 17.4% | 53.3% | 29.3% | 9.7% | 4.68 | 57.4% | 4.20 | 4.44 | 52.3% | 32.4% | 33% |
| COC(=O)c1cc(O)c2[nH]c3ccccc3c2c1 [CLAUSINE E] | 4.46 | 6.22 | 25.7% | 12.1% | 60% | 28% | 12.5% | 4.68 | 65.6% | 5.32 | 5.72 | 59.9% | 21.9% | 17.5% |
| O=c1[nH]cc(F)c(=O)[nH]1 [FLUOROURACIL] | – | 6.52 | – | – | – | – | – | 5.28 | – | 5.46 | 5.55 | – | – | – |
| COC(=O)c1cc(OC)c2[nH]c3ccccc3c2c1 [MUKONINE] | 4.10 | 4.52 | 10.3% | 17.4% | 70.8% | 11.7% | 14.1% | 4.21 | 76.7% | 4.14 | 4.37 | 55.8% | 9% | 33.8% |
